For this test, the target named is Serotonin 2 (5-HT2) receptor (Rattus norvegicus) (UniProt P30994+P08909+P14842). The test is described as follows: Antagonistic activity against (5-hydroxytryptamine 2 receptor) serotonin-induced contractions in the rat jugular vein. It counts as functional. Put shortly:
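Isolated jugular vein segments mounted on two L-shaped needles, one tied to a transducer, in organ baths with 10 mL modified Krebs bicarbonate solution; 1-2 h equilibration. Control cumulative serotonin contraction curves were recorded, then the antagonist was incubated 1 h and the curves repeated, one antagonist concentration per tissue. K_B = [B]/(dose ratio − 1), using serotonin ED50 ratios; reported as −log K_B.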

Chain of Serotonin 2 (5-HT2) receptor (Rattus norvegicus) (P08909 whole entry, looked up): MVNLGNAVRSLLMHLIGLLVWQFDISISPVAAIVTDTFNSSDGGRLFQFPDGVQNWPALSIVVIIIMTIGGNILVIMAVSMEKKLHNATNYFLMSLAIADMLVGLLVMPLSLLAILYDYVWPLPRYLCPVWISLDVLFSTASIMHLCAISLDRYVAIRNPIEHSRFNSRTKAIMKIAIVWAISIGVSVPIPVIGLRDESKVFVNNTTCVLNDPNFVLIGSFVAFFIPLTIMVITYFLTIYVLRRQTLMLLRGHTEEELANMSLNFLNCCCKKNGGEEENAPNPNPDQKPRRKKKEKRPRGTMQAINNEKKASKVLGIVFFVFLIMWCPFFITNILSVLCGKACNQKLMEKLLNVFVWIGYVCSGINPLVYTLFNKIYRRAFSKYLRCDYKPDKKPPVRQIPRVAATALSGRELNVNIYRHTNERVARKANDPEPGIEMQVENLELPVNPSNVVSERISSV
Chain of Serotonin 2 (5-HT2) receptor (Rattus norvegicus) (P14842 whole entry, looked up): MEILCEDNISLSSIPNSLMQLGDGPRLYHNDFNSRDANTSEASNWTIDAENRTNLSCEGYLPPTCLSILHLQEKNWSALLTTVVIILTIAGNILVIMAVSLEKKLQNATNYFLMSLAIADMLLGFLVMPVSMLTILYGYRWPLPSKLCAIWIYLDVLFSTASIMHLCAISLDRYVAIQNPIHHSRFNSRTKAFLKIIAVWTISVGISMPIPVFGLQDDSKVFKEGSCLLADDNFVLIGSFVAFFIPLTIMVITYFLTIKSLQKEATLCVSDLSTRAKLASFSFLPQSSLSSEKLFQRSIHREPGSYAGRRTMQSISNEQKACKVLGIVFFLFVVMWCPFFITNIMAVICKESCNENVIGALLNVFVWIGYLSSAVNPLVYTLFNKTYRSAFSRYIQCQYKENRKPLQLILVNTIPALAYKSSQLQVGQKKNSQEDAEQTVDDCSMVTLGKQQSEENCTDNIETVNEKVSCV
Chain of Serotonin 2 (5-HT2) receptor (Rattus norvegicus) (P30994 whole entry, looked up): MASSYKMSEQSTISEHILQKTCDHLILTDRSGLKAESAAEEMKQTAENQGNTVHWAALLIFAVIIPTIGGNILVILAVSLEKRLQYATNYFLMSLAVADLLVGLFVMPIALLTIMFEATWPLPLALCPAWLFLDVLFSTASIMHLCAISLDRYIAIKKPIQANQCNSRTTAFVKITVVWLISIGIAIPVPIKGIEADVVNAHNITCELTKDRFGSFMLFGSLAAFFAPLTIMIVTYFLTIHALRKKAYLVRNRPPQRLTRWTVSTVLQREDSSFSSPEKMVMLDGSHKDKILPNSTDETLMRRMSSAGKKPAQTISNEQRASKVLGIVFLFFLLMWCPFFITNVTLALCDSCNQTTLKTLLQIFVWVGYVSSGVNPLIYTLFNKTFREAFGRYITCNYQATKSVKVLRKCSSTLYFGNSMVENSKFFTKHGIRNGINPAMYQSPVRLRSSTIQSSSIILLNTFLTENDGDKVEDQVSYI

`CCCCCCCCn1cc2c3c(cccc31)[C@H]1C[C@@H](C(=O)NC3CCCCC3)CN(C)[C@@H]1C2` showed a -Log KB below 7.

As to `CN1C[C@H](c2nnnn2C2CCCCC2)C[C@@H]2c3cccc4c3c(cn4C)C[C@H]21`, the -Log KB is below 7.

`CCn1cc2c3c(cccc31)[C@H]1C[C@@H](C(N)=O)CN(C)[C@@H]1C2` had a -Log KB of 8.44.

Compound `CCC(CC)n1cc2c3c(cccc31)[C@H]1C[C@@H](C(=O)NC3CCCCC3)CN(C)[C@@H]1C2` showed a -Log KB of 7.8.

Regarding `CN1C[C@H](c2nnnn2C2CCCCC2)C[C@@H]2c3cccc4[nH]cc(c34)C[C@H]21`, the -Log KB was below 6.52.

`CCC(CC)n1cc2c3c(cccc31)[C@H]1C[C@@H](C(=O)NC3CCCC3)CN(C)[C@@H]1C2` returned a -Log KB of 7.3.

In turn, `CC(C)n1cc2c3c(cccc31)[C@H]1C[C@@H](CC(=O)NC3CCCCC3)CN(C)[C@@H]1C2` showed a -Log KB of 8.88.

Turning to `CN1C[C@H](C(=O)NC2CCCCC2)C[C@@H]2c3cccc4c3c(cn4C)C[C@H]21`, the -Log KB was 9.7.

For the compound `CN1C[C@H](C(=O)NC2CCCCC2)C[C@@H]2c3cccc4c3c(cn4Cc3ccccc3)C[C@H]21`, the -Log KB was below 7.

Regarding `CC(C)Cn1cc2c3c(cccc31)[C@H]1C[C@@H](C(=O)NC3CCCCC3)CN(C)[C@@H]1C2`, the -Log KB is below 7.

On to `CCn1cc2c3c(cccc31)[C@H]1C[C@@H](C(=O)NC3CCCC3)CN(C)[C@@H]1C2`, for which the -Log KB amounted to 9.8.

`CN1C[C@H](C(=O)NC2CCCC2)C[C@@H]2c3cccc4c3c(cn4C)C[C@H]21` came in with a -Log KB of 9.23.

In turn, `CN1C[C@H](C(N)=O)C[C@@H]2c3cccc4[nH]cc(c34)C[C@H]21` gave a -Log KB of 7.

The compound `C=CCn1cc2c3c(cccc31)[C@H]1C[C@@H](C(=O)NC3CCCCC3)CN(C)[C@@H]1C2` had a -Log KB of 8.15.

As for `CCn1cc2c3c(cccc31)[C@H]1C[C@@H](NC(=O)C3CCC(OC)CC3)CN(C)[C@@H]1C2` (stereo partly specified), the -Log KB was 9.43.

In the case of `CN1C[C@H](C(=O)NC2CCCCC2)C[C@@H]2c3cccc4c3c(cn4C3CCCC3)C[C@H]21`, the -Log KB is below 7.

On to `CCCn1cc2c3c(cccc31)[C@H]1C[C@@H](C(=O)NC3CCCCC3)CN(C)[C@@H]1C2`, for which the -Log KB is 8.

Consider `COC1CCC(C(=O)N[C@@H]2C[C@@H]3c4cccc5c4c(cn5C)C[C@H]3N(C)C2)CC1` (stereo partly specified), for which the -Log KB stood at 8.71.

`CCCCn1cc2c3c(cccc31)[C@H]1C[C@@H](C(=O)NC3CCCCC3)CN(C)[C@@H]1C2` displayed a -Log KB of 7.5.

For the compound `CC(C)n1cc2c3c(cccc31)[C@H]1C[C@@H](C(N)=O)CN(C)[C@@H]1C2`, the -Log KB was found to be 8.7.

With `CC(C)n1cc2c3c(cccc31)[C@H]1C[C@@H](c3nnnn3C3CCCCC3)CN(C)[C@@H]1C2`, the -Log KB is below 8.

Take `CN1C[C@H](C(N)=O)C[C@@H]2c3cccc4c3c(cn4C)C[C@H]21`: the -Log KB was 7.81.

In turn, `CN1C[C@H](C(=O)NC2CCCCC2)C[C@@H]2c3cccc4[nH]cc(c34)C[C@H]21` displayed a -Log KB of 9.24.

`CN1C[C@H](CC(=O)NC2CCCCC2)C[C@@H]2c3cccc4c3c(cn4C)C[C@H]21`: the -Log KB came out at 8.97.

Compound `CC(C)Cn1cc2c3c(cccc31)[C@H]1C[C@@H](C(=O)NC3CCCC3)CN(C)[C@@H]1C2` gave a -Log KB below 7.

With `CCn1cc2c3c(cccc31)[C@H]1C[C@@H](C(=O)NC3CCCCC3)CN(C)[C@@H]1C2`, the -Log KB was 9.25.

Take `CN1C[C@H](C(=O)NC2CCCC2)C[C@@H]2c3cccc4[nH]cc(c34)C[C@H]21`: the -Log KB was 8.87.

`CC(C)n1cc2c3c(cccc31)[C@H]1C[C@@H](C(=O)NC3CCCCC3)CN(C)[C@@H]1C2` returned a -Log KB of 9.67.

As to `CN1C[C@H](CC(=O)NC2CCCCC2)C[C@@H]2c3cccc4[nH]cc(c34)C[C@H]21`, the -Log KB turned out to be 8.05.

Regarding `COC1CCC(C(=O)N[C@@H]2C[C@@H]3c4cccc5c4c(cn5C(C)C)C[C@H]3N(C)C2)CC1` (stereo partly specified), the -Log KB was found to be 9.64.

`CC(C)n1cc2c3c(cccc31)[C@H]1C[C@@H](C(=O)NC3CCCC3)CN(C)[C@@H]1C2` showed a -Log KB of 10.3.

The values are drawn from ChEMBL document CHEMBL1124822, “(8 beta)-6-methylergoline amide derivatives as serotonin antagonists: N1-substituent effects on vascular 5HT2 receptor activity” (J Med Chem, 1990).
